In brackets after ≈: the same amount, converted by molar mass.
How the values were obtained:
Type in all cases: functional
Staphylococcus aureus [1] = test: Antimicrobial activity against Staphylococcus aureus UFPEDA 01 after 20 hrs by twofold serial dilution technique; conditions: UFPEDA 01, 20 h
Outline: (§1)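 Twofold serial dilution MIC in agar plates against Gram-positive strains and multidrug-resistant clinical isolates. Inoculum applied was 10⁵ CFU/plate. Plates with culture medium plus DMSO served as negative control. MIC was read after incubation at 35 °C for 20 h.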

Bacillus subtilis [2] = test: Antimicrobial activity against Bacillus subtilis UFPEDA 16 after 20 hrs by twofold serial dilution technique; conditions: UFPEDA 16, 20 h
Outline: (§2)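 MIC was determined by twofold serial dilution. Bacteria were tested in plates at 10⁵ CFU/plate and read after 20 h. C. albicans was tested in tubes at 10³ CFU/tube and read after 48 h. All incubations were at 35 °C. Medium plus DMSO served as the negative control.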

Micrococcus luteus [3] = test: Antimicrobial activity against Micrococcus luteus UFPEDA 06 after 20 hrs by twofold serial dilution technique; conditions: UFPEDA 06, 20 h; outline: as §2
Enterococcus faecalis [4] = test: Antimicrobial activity against Enterococcus faecalis UFPEDA 138 after 20 hrs by twofold serial dilution technique; conditions: UFPEDA 138, 20 h; outline: as §2
[5] = system: Mycolicibacterium smegmatis; test: Antimicrobial activity against Mycobacterium smegmatis UFPEDA 71 after 20 hrs by twofold serial dilution technique; conditions: UFPEDA 71, 20 h; outline: as §2
Candida albicans [6] = test: Antimicrobial activity against Candida albicans UFPEDA 1007 after 48 hrs by twofold serial dilution technique; conditions: UFPEDA 1007, 48 h; outline: as §2
Staphylococcus aureus [7] = test: Antimicrobial activity against multidrug-resistant Staphylococcus aureus H.C. 20981 isolate after 20 hrs by twofold serial dilution technique; conditions: H.C. 20981, 20 h; outline: as §1
Staphylococcus aureus [8] = test: Antimicrobial activity against multidrug-resistant Staphylococcus aureus H.C. 21141 isolate after 20 hrs by twofold serial dilution technique; conditions: H.C. 21141, 20 h; outline: as §1
Staphylococcus aureus [9] = test: Antimicrobial activity against multidrug-resistant Staphylococcus aureus H.C. 21036 isolate after 20 hrs by twofold serial dilution technique; conditions: H.C. 21036, 20 h; outline: as §1
Staphylococcus aureus [10] = test: Antimicrobial activity against multidrug-resistant Staphylococcus aureus H.C. 20489 isolate after 20 hrs by twofold serial dilution technique; conditions: H.C. 20489, 20 h; outline: as §1
Staphylococcus aureus [11] = test: Antimicrobial activity against multidrug-resistant Staphylococcus aureus H.C. 20794 isolate after 20 hrs by twofold serial dilution technique; conditions: H.C. 20794, 20 h; outline: as §1
Staphylococcus aureus [12] = test: Antimicrobial activity against multidrug-resistant Staphylococcus aureus H.C. 20905 isolate after 20 hrs by twofold serial dilution technique; conditions: H.C. 20905, 20 h; outline: as §1
Enterococcus faecalis [13] = test: Antimicrobial activity against multidrug-resistant Enterococcus faecalis H.C. 21752 isolate after 20 hrs by twofold serial dilution technique; conditions: H.C. 21752, 20 h; outline: as §1
Enterococcus faecalis [14] = test: Antimicrobial activity against multidrug-resistant Enterococcus faecalis H.C. 21944 isolate after 20 hrs by twofold serial dilution technique; conditions: H.C. 21944, 20 h; outline: as §1
Enterococcus faecalis [15] = test: Antimicrobial activity against multidrug-resistant Enterococcus faecalis H.C. 24708 isolate after 20 hrs by twofold serial dilution technique; conditions: H.C. 24708, 20 h; outline: as §1
Enterococcus faecalis [16] = test: Antimicrobial activity against multidrug-resistant Enterococcus faecalis H.C. 24962 isolate after 20 hrs by twofold serial dilution technique; conditions: H.C. 24962, 20 h; outline: as §1
Staphylococcus [17] = test: Antimicrobial activity against coagulase-negative Staphylococcus H.A.M. 278 isolate after 20 hrs by twofold serial dilution technique; conditions: H.A.M. 278, 20 h; outline: as §2
Staphylococcus [18] = test: Antimicrobial activity against coagulase-negative Staphylococcus H.A.M. 338 isolate after 20 hrs by twofold serial dilution technique; conditions: H.A.M. 338, 20 h; outline: as §2
NCI-H292 [19] = test: Cytotoxicity against human NCI-H292 cells at 10 ug/mL after 72 hrs by MTT assay; conditions: NCI-H292, 72 h, read-out: GI
Outline: (§3)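 MTT antiproliferative assay. Cells were diluted to 10⁵ cells/mL in 96-well plates and preincubated for 24 h at 37 °C in humid 5% CO₂. Compounds or vincristine (reference) were then added. Formazan was dissolved and OD read at 540 nm, compared with medium-only control cells. Run in triplicate.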

NCI-H292 [20] = test: Cytotoxicity against human NCI-H292 cells at 5 ug/mL after 72 hrs by MTT assay; conditions: NCI-H292, 72 h, read-out: GI; outline: as §3
NCI-H292 [21] = test: Cytotoxicity against human NCI-H292 cells at 2.5 ug/mL after 72 hrs by MTT assay; conditions: NCI-H292, 72 h, read-out: GI; outline: as §3
NCI-H292 [22] = test: Cytotoxicity against human NCI-H292 cells at 1.25 ug/mL after 72 hrs by MTT assay; conditions: NCI-H292, 72 h, read-out: GI; outline: as §3
HEp-2 [23] = test: Cytotoxicity against human Hep2 cells at 10 ug/mL after 72 hrs by MTT assay; conditions: HEp-2, 72 h, read-out: GI; outline: as §3
HEp-2 [24] = test: Cytotoxicity against human Hep2 cells at 5 ug/mL after 72 hrs by MTT assay; conditions: HEp-2, 72 h, read-out: GI; outline: as §3
HEp-2 [25] = test: Cytotoxicity against human Hep2 cells at 2.5 ug/mL after 72 hrs by MTT assay; conditions: HEp-2, 72 h, read-out: GI; outline: as §3
HEp-2 [26] = test: Cytotoxicity against human Hep2 cells at 1.25 ug/mL after 72 hrs by MTT assay; conditions: HEp-2, 72 h, read-out: GI; outline: as §3
Serratia marcescens = test: Antimicrobial activity against Serratia marcescens UFPEDA 398 at 300 ug/disk after 24 hrs by disk diffusion method; conditions: UFPEDA 398, 24 h, read-out: IZ
Outline: (§4)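 Preliminary screen by disk diffusion. Paper disks (6 mm) holding 300 µg of compound were placed on agar plates inoculated with a standardized microbial suspension. DMSO-only disks served as negative controls. A mean inhibition zone below 7 mm was scored as no sensitivity. Values are means, n = 3.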

Escherichia coli = test: Antimicrobial activity against Escherichia coli UFPEDA 224 at 300 ug/disk after 24 hrs by disk diffusion method; conditions: UFPEDA 224, 24 h, read-out: IZ; outline: as §4
Staphylococcus aureus [27] = test: Antimicrobial activity against Staphylococcus aureus UFPEDA 01 at 300 ug/disk after 24 hrs by disk diffusion method; conditions: UFPEDA 01, 24 h, read-out: IZ; outline: as §4
Bacillus subtilis [28] = test: Antimicrobial activity against Bacillus subtilis UFPEDA 16 at 300 ug/disk after 24 hrs by disk diffusion method; conditions: UFPEDA 16, 24 h, read-out: IZ; outline: as §4
Micrococcus luteus [29] = test: Antimicrobial activity against Micrococcus luteus UFPEDA 06 at 300 ug/disk after 24 hrs by disk diffusion method; conditions: UFPEDA 06, 24 h, read-out: IZ; outline: as §4
Enterococcus faecalis [30] = test: Antimicrobial activity against Enterococcus faecalis UFPEDA 138 at 300 ug/disk after 24 hrs by disk diffusion method; conditions: UFPEDA 138, 24 h, read-out: IZ; outline: as §4
Pseudomonas aeruginosa = test: Antimicrobial activity against Pseudomonas aeruginosa UFPEDA 39 at 300 ug/disk after 24 hrs by disk diffusion method; conditions: UFPEDA 39, 24 h, read-out: IZ; outline: as §4
[31] = system: Mycolicibacterium smegmatis; test: Antimicrobial activity against Mycobacterium smegmatis UFPEDA 71 at 300 ug/disk after 24 hrs by disk diffusion method; conditions: UFPEDA 71, 24 h, read-out: IZ; outline: as §4
Candida albicans [32] = test: Antimicrobial activity against Candida albicans UFPEDA 1007 at 300 ug/disk after 48 hrs by disk diffusion method; conditions: UFPEDA 1007, 48 h, read-out: IZ; outline: as §4

Compound	MIC (Staphylococcus aureus [1])	MIC (Bacillus subtilis [2])	MIC (Micrococcus luteus [3])	MIC (Enterococcus faecalis [4])	MIC [5]	MIC (Candida albicans [6])	MIC (Staphylococcus aureus [7])	MIC (Staphylococcus aureus [8])	MIC (Staphylococcus aureus [9])	MIC (Staphylococcus aureus [10])	MIC (Staphylococcus aureus [11])	MIC (Staphylococcus aureus [12])	MIC (Enterococcus faecalis [13])	MIC (Enterococcus faecalis [14])	MIC (Enterococcus faecalis [15])	MIC (Enterococcus faecalis [16])	MIC (Staphylococcus [17])	MIC (Staphylococcus [18])	inhibition of growth at 10 µg/mL (NCI-H292 [19])	inhibition of growth at 5 µg/mL (NCI-H292 [20])	further results
O=C1NC(=S)/C(=C/c2ccccc2Br)S1	4 µg/mL (≈ 13.3 µM)	8 µg/mL (≈ 26.6 µM)	16 µg/mL (≈ 53.3 µM)	32 µg/mL (≈ 107 µM)	32 µg/mL (≈ 107 µM)	32 µg/mL (≈ 107 µM)	4 µg/mL (≈ 13.3 µM)	16 µg/mL (≈ 53.3 µM)	4 µg/mL (≈ 13.3 µM)	4 µg/mL (≈ 13.3 µM)	4 µg/mL (≈ 13.3 µM)	4 µg/mL (≈ 13.3 µM)	8 µg/mL (≈ 26.6 µM)	16 µg/mL (≈ 53.3 µM)	16 µg/mL (≈ 53.3 µM)	16 µg/mL (≈ 53.3 µM)	2 µg/mL (≈ 6.66 µM)	16 µg/mL (≈ 53.3 µM)	36.9%	22.9%	inhibition of growth at 2.5 µg/mL (NCI-H292 [21]): 16.2%; inhibition of growth at 1.25 µg/mL (NCI-H292 [22]): 13.3%; inhibition of growth at 10 µg/mL (HEp-2 [23]): 21.2%; inhibition of growth at 5 µg/mL (HEp-2 [24]): 16.2%; inhibition of growth at 2.5 µg/mL (HEp-2 [25]): 10.3%; inhibition of growth at 1.25 µg/mL (HEp-2 [26]): 3.14%; zone of inhibition at 300 µg/disc (Serratia marcescens): < 7 mm; zone of inhibition at 300 µg/disc (Escherichia coli): < 7 mm; zone of inhibition at 300 µg/disc (Staphylococcus aureus [27]): 25 mm; zone of inhibition at 300 µg/disc (Bacillus subtilis [28]): 19 mm; zone of inhibition at 300 µg/disc (Micrococcus luteus [29]): 18 mm; zone of inhibition at 300 µg/disc (Enterococcus faecalis [30]): 19 mm; zone of inhibition at 300 µg/disc (Pseudomonas aeruginosa): < 7 mm; zone of inhibition at 300 µg/disc [31]: 21 mm; zone of inhibition at 300 µg/disc (Candida albicans [32]): 13 mm
O=C1NC(=S)/C(=C/c2cccc(Br)c2)S1	4 µg/mL (≈ 13.3 µM)	8 µg/mL (≈ 26.6 µM)	8 µg/mL (≈ 26.6 µM)	16 µg/mL (≈ 53.3 µM)	16 µg/mL (≈ 53.3 µM)	64 µg/mL (≈ 213 µM)	16 µg/mL (≈ 53.3 µM)	32 µg/mL (≈ 107 µM)	16 µg/mL (≈ 53.3 µM)	8 µg/mL (≈ 26.6 µM)	8 µg/mL (≈ 26.6 µM)	16 µg/mL (≈ 53.3 µM)	8 µg/mL (≈ 26.6 µM)	16 µg/mL (≈ 53.3 µM)	8 µg/mL (≈ 26.6 µM)	16 µg/mL (≈ 53.3 µM)	64 µg/mL (≈ 213 µM)	64 µg/mL (≈ 213 µM)	42.4%	22%	inhibition of growth at 2.5 µg/mL (NCI-H292 [21]): 11.1%; inhibition of growth at 1.25 µg/mL (NCI-H292 [22]): 4.67%; inhibition of growth at 10 µg/mL (HEp-2 [23]): 23.6%; inhibition of growth at 5 µg/mL (HEp-2 [24]): -1.04%; inhibition of growth at 2.5 µg/mL (HEp-2 [25]): -1.82%; inhibition of growth at 1.25 µg/mL (HEp-2 [26]): -5.3%; zone of inhibition at 300 µg/disc (Serratia marcescens): < 7 mm; zone of inhibition at 300 µg/disc (Escherichia coli): < 7 mm; zone of inhibition at 300 µg/disc (Staphylococcus aureus [27]): 28 mm; zone of inhibition at 300 µg/disc (Bacillus subtilis [28]): 26 mm; zone of inhibition at 300 µg/disc (Micrococcus luteus [29]): 29 mm; zone of inhibition at 300 µg/disc (Enterococcus faecalis [30]): 25 mm; zone of inhibition at 300 µg/disc (Pseudomonas aeruginosa): < 7 mm; zone of inhibition at 300 µg/disc [31]: 25 mm; zone of inhibition at 300 µg/disc (Candida albicans [32]): 14 mm

From ChEMBL document CHEMBL1158358, “Synthesis, antimicrobial and cytotoxic activities of some 5-arylidene-4-thioxo-thiazolidine-2-ones” (Eur J Med Chem, 2009)
